Reference: ChEMBL document CHEMBL1122441, “Structure-activity relationships of synthetic antibiotic analogues of anisomycin” (1983)
Values after ≈ are worked out from the molar mass of the structure shown.

Legend:
[1] = test system: Actinomyces israelii; experiment: Antibacterial activity against Actinomyces israelii, activity expressed as inhibitory zone (mm, diameter); assay type: functional
In short: (§1)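 Agar diffusion: disks loaded with 0.05 mg drug (stock 1 mg/mL in Me2SO-EtOH 1:9) on brain-heart infusion agar seeded 1:100 with 48-h anaerobe culture grown in thioglycolate broth; incubated anaerobically at 37 °C for 24 h; zone diameter measured in mm.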

[2] = test system: Bacteroides fragilis; experiment: Antibacterial activity against Bacteroides fragilis, activity expressed as […] inhibitory zone (mm, diameter); assay type: functional
In short: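 Agar diffusion vs B. fragilis grown in thioglycolate broth: 0.05 mg drug per paper disk (stock 1 mg/mL, Me2SO-EtOH 1:9), brain-heart infusion agar seeded with 48-h culture at 1:100, anaerobic 37 °C, 24 h; zone diameter in mm.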

[3] = test system: Clostridium novyi; experiment: Antibacterial activity against Clostridium novyi, activity expressed as inhibitory zone (mm, diameter); assay type: functional; in short: as §1
[4] = test system: Candida albicans; experiment: Antifungal activity against Candida albicans, activity expressed as […] inhibitory zone (mm, diameter); assay type: functional
In short: (§2)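 Yeast grown in Sabouraud's dextrose broth, 24-h culture seeded 1:100 into agar; paper disks carrying 0.05 mg drug (from 1 mg/mL stock in Me2SO-EtOH 1:9); 37 °C, read after 48 h as zone diameter (mm).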

[5] = test system: Epidermophyton floccosum; experiment: Antifungal activity against Epidermophyton floccosum, activity expressed as inhibitory zone (mm, diameter); assay type: functional
In short: (§3)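 Dermatophytes grown in Sabouraud's dextrose broth, 4-5 day cultures seeded 1:100 into agar; disks with 0.05 mg drug (1 mg/mL stock, Me2SO-EtOH 1:9); grown and tested at 28 °C, zone diameter (mm) read after 48 h.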

[6] = test system: Epidermophyton floccosum; experiment: Antifungal activity against Epidermophyton floccosum, activity expressed as minimum inhibitory concentration (ug/mL); assay type: functional; details: Epidermophyton floccosum; read-out: MIC
[7] = test system: Entamoeba histolytica; experiment: Antiprotozoal activity measured as the conc for 100% inhibition of Entamoeba histolytica; assay type: functional, organism-based
In short: (§4)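 E. histolytica (J 190) grown 48 h at 37 °C in modified Boeck Drbohlav medium, pooled; 0.6 × 10^6 organisms inoculated into 10 mL medium with drug at 32 to 0.06 µg/mL, incubated 48 h.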

[8] = test system: Cutibacterium acnes; experiment: Antibacterial activity against Propionibacterium acnes, activity expressed as inhibitory zone (mm, diameter); assay type: functional; in short: as §1
[9] = test system: Saccharomyces cerevisiae; experiment: Antifungal activity against Saccharomyces cerevisiae, activity expressed as minimum inhibitory concentration (ug/mL).; assay type: functional; details: Saccharomyces cerevisiae; read-out: MIC
[10] = test system: Tritrichomonas suis; experiment: Antiprotozoal activity measured as the conc for 100% inhibition of Trichomonas foetus; assay type: functional, organism-based
In short: (§5)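 Protozoa grown 48 h (T. vaginalis in TYM 721, T. foetus in TYM 359, E. histolytica J 190 in modified Boeck Drbohlav medium, 37 °C) and pooled; 0.6 × 10^6 organisms into 10-mL tubes with drug 32 to 0.06 µg/mL, 48 h; inhibition scored microscopically against untreated controls as 100, >95, 95-25 or <25%.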

[11] = test system: Tritrichomonas suis; experiment: Antiprotozoal activity measured as the conc for 95-[…]% inhibition of Trichomonas foetus; assay type: functional, organism-based
[12] = test system: Tritrichomonas suis; experiment: Antiprotozoal activity measured as the conc for <[…]% inhibition of Trichomonas foetus; assay type: functional, organism-based
[13] = test system: Streptococcus pyogenes; experiment: Antibacterial activity against Streptococcus pyogenes C, activity expressed as inhibitory zone (mm, diameter); assay type: functional; in short: as §1
[14] = test system: Trichomonas vaginalis; experiment: Antiprotozoal activity measured as the conc for 100% inhibition of Trichomonas vaginalis; assay type: functional, organism-based; in short: as §5
[15] = test system: Trichomonas vaginalis; experiment: Antiprotozoal activity measured as the conc for 95-[…]% inhibition of Trichomonas vaginalis; assay type: functional, organism-based
[16] = test system: Trichomonas vaginalis; experiment: Antiprotozoal activity measured as the conc for <[…]% inhibition of Trichomonas vaginalis; assay type: functional, organism-based
[17] = test system: Trichomonas vaginalis; experiment: Antiprotozoal activity measured as the conc for >95% inhibition of Trichomonas vaginalis; assay type: functional, organism-based; in short: as §5
[18] = test system: Trichophyton benhamiae; experiment: Antifungal activity against Trichophyton mentagrophytes, activity expressed as inhibitory zone (mm, diameter); assay type: functional, Arthroderma benhamiae; in short: as §3
[19] = test system: Trichophyton benhamiae; experiment: Antifungal activity against Trichophyton mentagrophytes, activity expressed as minimum inhibitory concentration (ug/mL).; assay type: functional, Arthroderma benhamiae; details: Trichophyton benhamiae; read-out: MIC
[20] = test system: Candida albicans; experiment: Antifungal activity against Candida albicans, activity expressed as minimum inhibitory concentration (ug/mL); assay type: functional; details: Candida albicans; read-out: MIC
In short: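 Tube dilution in Sabouraud's dextrose broth (ca. 3 mL/tube) at 37 °C; inoculum from 24-h yeast culture, 1:1000 in saline. Drug dissolved in Me2SO-EtOH (1:9), stock 3.2 mg/mL; twofold serial dilutions 32 to 0.06 µg/mL. Read after 48 h; MIC = lowest concentration with no visible growth.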

[21] = test system: Entamoeba histolytica; experiment: Antiprotozoal activity measured as the conc for >95% inhibition of Entamoeba histolytica; assay type: functional, organism-based; in short: as §4
[22] = test system: Candida albicans; experiment: Antifungal activity against Candida albicans, activity expressed as minimum inhibitory concentration ([…]); assay type: functional
[23] = test system: Cutibacterium acnes; experiment: Antibacterial activity against Propionibacterium acnes, activity expressed as inhibitory zone (mm, diameter); QA is questionable activity; assay type: functional, organism-based; in short: as §1
[24] = test system: Saccharomyces cerevisiae; experiment: Antifungal activity against Saccharomyces cerevisiae, activity expressed as inhibitory zone (mm, diameter); assay type: functional; in short: as §2
[25] = test system: Saccharomyces cerevisiae; experiment: Antifungal activity against Saccharomyces cerevisiae, activity expressed as minimum inhibitory concentration ([…]).; assay type: functional
[26] = test system: Tritrichomonas suis; experiment: Antiprotozoal activity measured as the conc for < […]% inhibition of Trichomonas foetus; assay type: functional, organism-based
[27] = test system: Trichomonas vaginalis; experiment: Antiprotozoal activity measured as the conc for<[…]% inhibition of Trichomonas vaginalis; assay type: functional, organism-based
[28] = test system: Trichophyton benhamiae; experiment: Antifungal activity against Trichophyton mentagrophytes, activity expressed as minimum inhibitory concentration ([…]).; assay type: functional, Arthroderma benhamiae
[29] = test system: Epidermophyton floccosum; experiment: Antifungal activity against Epidermophyton floccosum, activity expressed as minimum inhibitory concentration ([…]); assay type: functional
[30] = test system: Entamoeba histolytica; experiment: Antiprotozoal activity measured as the conc for <[…]% inhibition of Entamoeba histolytica; assay type: functional, organism-based
[31] = test system: Entamoeba histolytica; experiment: Antiprotozoal activity measured as the conc for 95-[…]% inhibition of Entamoeba histolytica; assay type: functional, organism-based
[32] = test system: Tritrichomonas suis; experiment: Antiprotozoal activity measured as the conc for >95% inhibition of Trichomonas foetus; assay type: functional, organism-based; in short: as §5
[33] = test system: Saccharomyces cerevisiae; experiment: Antifungal activity against Saccharomyces cerevisiae, activity expressed as inhibitory zone (mm, diameter); QA is questionable activity; assay type: functional, organism-based; in short: as §2

SMILES	MIC [6]	MIC [9]	MIC [19]	MIC [20]	Inhibitory zone [1]	Inhibitory zone [2]	Inhibitory zone [3]	Inhibitory zone [4]	Inhibitory zone [5]	Concentration [7]	Inhibitory zone [8]	Concentration [10]	Concentration [11]	Concentration [12]	Inhibitory zone [13]	Concentration [14]	Concentration [15]	Concentration [16]	Inhibitory zone [18]	Inhibitory zone [24]	other results
Cc1ncc([N+](=O)[O-])n1CCO [METRONIDAZOLE]	> 32 mg/L	> 32 mg/L	> 32 mg/L	> 32 mg/L	0 mm	20 mm	25 mm	0 mm	8 mm	0.25 µg/mL	0 mm	0.5 µg/mL	0.25 µg/mL	0.12 µg/mL	0 mm	0.5 µg/mL	0.12 µg/mL	0.06 µg/mL	0 mm		Concentration [17]: 0.25 µg/mL; Concentration [21]: 0.12 µg/mL
COc1ccccc1C[C@H]1NC[C@H](O)[C@H]1OC(C)=O					0 mm	0 mm	13 mm	0 mm	0 mm						0 mm			32 µg/mL	0 mm	0 mm	MIC [22]: > 32 mg/L; Inhibitory zone [23]: Questionable activity; MIC [25]: > 32 mg/L; Concentration [26]: 32 µg/mL; Concentration [27]: 32 µg/mL; MIC [28]: > 32 mg/L; MIC [29]: > 32 mg/L
COc1ccc(C[C@H]2NC[C@H](O)[C@H]2OC(C)=O)cc1 (racemic) [ANISOMYCIN]	32 mg/L (≈ 121 µM)	0.5 mg/L (≈ 1.88 µM)	4 mg/L (≈ 15.1 µM)	8 mg/L (≈ 30.2 µM)	0 mm	0 mm	0 mm	0 mm	8 mm		0 mm				0 mm				10 mm	10 mm	
CC(=O)O[C@@H]1[C@@H](O)CN[C@@H]1Cc1ccc(C)cc1	16 mg/L (≈ 64.2 µM)	1 mg/L (≈ 4.01 µM)	4 mg/L (≈ 16 µM)	8 mg/L (≈ 32.1 µM)	0 mm	0 mm	0 mm	0 mm	8 mm	4 µg/mL	0 mm	16 µg/mL	1 µg/mL	0.5 µg/mL	0 mm	8 µg/mL	2 µg/mL		10 mm	0 mm	Concentration [31]: 1 µg/mL; Concentration [32]: 4 µg/mL; Concentration [17]: 4 µg/mL; Concentration [21]: 2 µg/mL

Now from value to compound, other results behind:

MIC [6]	MIC [9]	MIC [19]	MIC [20]	SMILES	Inhibitory zone [1]	Inhibitory zone [2]	Inhibitory zone [3]	Inhibitory zone [4]	Inhibitory zone [5]	Concentration [7]	Inhibitory zone [8]	Concentration [10]	Concentration [11]	Concentration [12]	Inhibitory zone [13]	Concentration [14]	Concentration [15]	Concentration [16]	Inhibitory zone [18]	Inhibitory zone [24]	other results
> 32 mg/L	> 32 mg/L	> 32 mg/L	> 32 mg/L	COc1ccc(C(c2ccccc2)[C@H]2NC[C@H](O)[C@H]2OC(C)=O)cc1 (stereo partly drawn)	10 mm	0 mm	20 mm	0 mm	10 mm		18 mm		32 µg/mL	16 µg/mL	13 mm		32 µg/mL	16 µg/mL	0 mm	0 mm	Concentration [30]: 32 µg/mL
32 mg/L (≈ 136 µM)	2 mg/L (≈ 8.5 µM)	16 mg/L (≈ 68 µM)	32 mg/L (≈ 136 µM)	CC(=O)O[C@@H]1[C@@H](O)CN[C@@H]1Cc1ccccc1	0 mm	0 mm	0 mm	0 mm	8 mm	16 µg/mL	0 mm	32 µg/mL	4 µg/mL	2 µg/mL	0 mm	8 µg/mL	2 µg/mL		10 mm		QA [33]: questionable activity; Concentration [32]: 16 µg/mL; Concentration [17]: 4 µg/mL; Concentration [21]: 2 µg/mL
